Shown are actives, neighbours in structure and some others; about 1.8% of the full set was active somewhere.
MT1-MMP act inh = MT1-MMP (human) activation inhibition | AID 651647 | 0.061% of 360,000 active | GFP/RFP ratio change, % at 20 µM | P50281 | HT1080 RFP-PRO-GFP cells, GFP/RFP ratio fluorescence, overnight; percent of plate control window, DMSO zero;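 active means GFP/RFP ratio change of at least 30% with cell ATP level not reduced by more than half and red fluorescence within 50% of control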
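Read-out: GFP/RFP fluorescence ratio; Test system: RFP-PRO-GFP reporter HT1080 cells; Compound dosing: single-point 20 µM compound, 1% DMSO; Times: overnight compound exposure at 37 °C.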
SKN-1 block = blocks SKN-1 activity in C. elegans; C. elegans VP596 Pgst-4::GFP/RFP ratio, acrylamide-induced, 24 h; inhibition, % at 21.8 µM; 0.49% of 360,000 active; AID 624304;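 active means interference check ratio from 0.5 to 1.5 plus GFP to RFP signal ratio inhibition reaching or exceeding a fixed threshold, cut at about 30% in these data, passing the limit was not always enough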
PABP polyA inh = blocks human PABP binding to poly(A) RNA; calls only at 35 µM; P11940; fluorescence polarization; AID 2014; 1% of 290,000 active;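 further: calls also rest on retests at 20 µM and on dose response follow-up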
Target sequence (P11940 whole entry, looked up): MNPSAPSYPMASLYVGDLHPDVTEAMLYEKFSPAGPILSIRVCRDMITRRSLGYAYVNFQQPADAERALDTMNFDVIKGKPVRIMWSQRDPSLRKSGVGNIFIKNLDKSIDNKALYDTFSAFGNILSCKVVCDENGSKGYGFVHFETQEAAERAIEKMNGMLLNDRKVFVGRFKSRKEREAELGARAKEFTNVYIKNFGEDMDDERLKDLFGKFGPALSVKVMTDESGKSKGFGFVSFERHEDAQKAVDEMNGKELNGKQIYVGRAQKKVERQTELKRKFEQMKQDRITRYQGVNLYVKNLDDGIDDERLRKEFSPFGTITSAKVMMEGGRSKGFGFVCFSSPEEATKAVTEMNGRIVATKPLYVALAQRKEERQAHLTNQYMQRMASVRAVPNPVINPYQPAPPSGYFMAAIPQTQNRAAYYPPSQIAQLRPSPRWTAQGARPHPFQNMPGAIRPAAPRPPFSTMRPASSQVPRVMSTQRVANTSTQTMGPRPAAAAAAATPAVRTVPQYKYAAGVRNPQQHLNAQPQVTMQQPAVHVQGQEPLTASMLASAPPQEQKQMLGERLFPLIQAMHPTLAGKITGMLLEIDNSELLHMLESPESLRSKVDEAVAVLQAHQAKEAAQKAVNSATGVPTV
eIF4H FP inh = inhibitors of RNA binding by human eIF4H | AID 2012 | 0.94% of 290,000 active | inhibition, % at 35 µM | eIF4H fluorescence polarization binding assay;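 further: calls also rest on retests at 20 µM and on dose response follow-up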
MLLE-PAM2 inh = blocks PAM2 peptide binding to the PABP1 MLLE domain; 0.36% of 360,000 active; GST-MLLE / FITC-PAM2 fluorescence polarization; inhibition, % at 20 µM; P11940; AID 588489; in the data active means inhibition above about 35%, passing the limit was not always enough;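 further: plate controls were DMSO wells with GST-MLLE for no effect and wells lacking GST-MLLE protein for full effect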
An asterisk follows results filed as active; i = inactive; . = not tested or not shown; + = active, no number. Unless noted, how the calls were made is not given here.

SMILES	MT1-MMP act inh	SKN-1 block	PABP polyA inh	eIF4H FP inh	MLLE-PAM2 inh
O=C(NCCC1=CCCCC1)C1CC(=O)N(Cc2ccccc2)C1 (stereo unspecified)	2.1	12.5	i	14.2	7.1
C/C(=N\Nc1nc2ccccc2c(=O)n1O)c1ccco1	2.0	16.8	i	78.7*	6.6
c1csc(-c2nnsc2-c2nc3ccccc3[nH]2)c1	-18.5	1.3	+	69.2*	-1.3
COc1ccc(OC)c(S(=O)(=O)NC(=O)C2(C)CCN2C(=O)C2(c3ccc(Cl)cc3)CC2)c1 (stereo unspecified)	-3.6	-3.6	.	.	-15.5
CCN1C(N(C)CCc2c[nH]c3ccccc23)=N[C@@H](c2cccc(C(F)(F)F)c2)C(C(=O)OC)=C1C	-3.8	17.6	.	.	-138.5
Cc1c2ccccc2nc2c(F)c(NC(C)C)c(F)c(F)c12	-50.1	11.7	+	82.3*	144.7
C[C@@H]1CN([C@H](C)CO)C(=O)c2c(c3ccccc3n2C)-c2ccccc2CO[C@H]1CN(C)C(=O)CCC(F)(F)F	0.0	4.5	.	.	15.9
Cn1nc(C(C)(C)C)cc1C(=O)Sc1cccc(Br)c1	1.9	18.9	i	-2.3	44.1*
COc1ccc(C)cc1S(=O)(=O)N(CC(=O)Nc1cc([N+](=O)[O-])ccc1C)c1ccc(C)c(C)c1	-1.2	6.1	+	+	-1.7
COc1ccc(OC)c(C2=C/C(=C/c3ccccn3)C(=O)O2)c1	-4.9	-0.1	i	90.7*	-41.5
CSc1ccc(-c2cc3c(c4c2ccn4C)C2CCC3O2)cc1 (stereo unspecified)	-0.9	14.3	.	.	0.7
CCSC1=N/C(=C\c2ccc3c(c2)OCO3)C(=O)S1	-20.5	-30.2	i	-2.1	-14.4
Cc1ccc(S(=O)(=O)N2CCC(C(=O)NNC(=O)c3ccccc3)CC2)cc1	-1.0	3.2	+	55.8*	-6.9
CC(=O)N(c1ccccc1)c1ccccc1[N+](=O)[O-]	-0.4	12.5	.	.	-4.9
CCN(CC)c1ccc(N2C(=O)CSC2=S)cc1	43.2	7.7	i	61.5*	-5.3
Oc1ccc(CNc2ccccc2)c2cccnc12	-9.4	-3.6	i	20.3	41.2*
Cc1nc(NC(=S)Nc2ccccc2)sc1C	-2.5	9.1	i	-4.0	36.7*
O=C(O)c1cc(O)c2c(c1)C(=O)c1cc(O)cc(O)c1C2=O	21.7	4.2	+	90.1*	-9.4
S=C(NC1CCCCC1)N1CCn2cccc2C1c1ccncc1 (stereo unspecified)	1.4	2.2	+	70.5*	-87.8
CC(=O)Nc1nc2ccc(Br)cc2s1	-2.2	35.2*	i	46.4	1.4
CCOCCCn1c(SCC(=O)NC2CCCCC2)nc2ccccc2c1=O	2.0	8.2	.	.	-19.5
Cc1ccc(OCC(=O)N/N=C/c2cccc3cccnc23)cc1	2.4	-13.7	i	7.9	-3.8
N#CC(=C=[N-])c1nc2ccccc2nc1-[n+]1cccc(NC(=O)c2cccs2)c1	0.3	-4.6	+	54.3*	-7.6
Cc1ccc(OCC(=O)N/N=C\c2ccc(-c3cccc(C(=O)O)c3)o2)c(C)c1	-1.7	8.9	i	89.4*	-3.7
COc1ccc2c(C)cc(SCC(=O)NC3CCCCC3)nc2c1	-7.2	-7.1	.	.	-6.9
SMILES	MT1-MMP act inh	SKN-1 block	PABP polyA inh	eIF4H FP inh	MLLE-PAM2 inh
CC(/C=N/n1c(-c2cccnc2)n[nH]c1=S)=C\c1ccco1	3.3	21.4	+	75.9*	1.7
CCN1/C(=C/c2ccc3ccccc3[n+]2CCCS(=O)(=O)[O-])C=Cc2cc(C)ccc21	57.6	39.2*	i	-25.3	-180.5
COc1ccc(CCNC(=O)c2ccc3nc(-c4ccco4)c(-c4ccco4)nc3c2)cc1OC	2.3	-9.9	+	106.0*	38.1*
COc1cccc(CN2CCNC(=O)C2CC(=O)NCc2cn3cccc(C)c3n2)c1OC (stereo unspecified)	-1.9	5.2	i	-4.1	3.2
Cc1ccc(S(=O)(=O)N2C[C@@H](C)[C@]3(C2)[C@H](O)[C@H](OC(=O)NC2CC2)C[C@H]2C(=O)N(c4ccccc4)C(=O)[C@H]23)cc1	-1.6	-7.1	.	.	4.0
Cc1ccc(NC(=O)C(C)OC(=O)c2ccc(Cl)nc2)cc1S(=O)(=O)N1CCOCC1 (stereo unspecified)	4.0	10.0	.	.	-9.9
O=[N+]([O-])c1cccc(NC(=S)Nc2nc(-c3ccccc3Cl)cs2)c1	-3.8	-5.7	i	13.6	42.4*
Cc1ccc2c(CC(=O)NNC(=O)c3ccccc3O)coc2c1	6.6	-16.3	.	.	11.9
COc1ccc(Oc2ncnc3sccc23)cc1	-0.8	3.7	i	-12.2	-9.3
O=[N+]([O-])c1ccc(NS(=O)(=O)N2CCOCC2)cc1	1.1	2.0	.	.	9.1
Cc1cccc(NC(=O)CSc2ccc(-c3cccs3)nn2)c1C	1.3	4.7	i	-3.3	-6.6
Cc1c(C(=O)N/N=C/c2ccc(-c3ccccc3[N+](=O)[O-])o2)sc(N)c1C#N	-6.2	15.1	+	73.2*	1.2
Cc1ccc(N2C(=O)[C@@H]3[C@H](C2=O)C2c4ccccc4C=CN2[C@@H]3C(=O)c2ccco2)cc1 (stereo partly specified)	-21.3	12.5	i	30.8	36.8*
CCOc1cc(C(=S)N2CCOCC2)ccc1OC	3.6	3.5	i	-5.9	56.0*
COC(=O)[C@]12CCCCC=C1N(Cc1ccc(Cl)cc1Cl)C(=O)[C@H](CC(=O)NCC1CCCCC1)C2	-9.1	7.6	.	.	.
COc1ccc(OC)c(-c2oc3ccccc3c(=O)c2O)c1	5.5	-4.2	i	-6.7	20.2
O=C1c2ccccc2-c2onc3c(Oc4ccccc4)cc(O)c1c23	.	.	+	85.3*	.
Cc1nnc(SCC(=O)c2c[nH]c3ccccc23)n1C1CC1	2.5	22.3	.	.	5.7
CC1(C(=O)Nc2cnc3ccccc3c2)CCN1Cc1ccc(OC(F)(F)F)cc1 (stereo unspecified)	-1.9	15.7	.	.	2.3
Cc1cc(C=C2C(=O)c3ccccc3C2=O)c(C)n1-c1ccc(Cl)cc1	-5.7	7.6	i	62.9*	-15.9
O=C(/C=C/c1ccc(F)cc1)Nc1nc2ccccc2[nH]1	.	.	+	+	.
COCCCNC(=O)COc1ccc2oc3c(c2c1)CCCC3	0.5	36.0*	i	-5.0	1.7
Cc1ccc(N2CCN(/N=C/c3cccnc3)CC2)cc1	-7.7	31.9	i	-0.2	17.0
CCOc1ncccc1C(=O)OCC(=O)NCc1ccc(C(=O)OC)cc1	3.4	-8.5	.	.	9.5
Cn1c(=O)c2c(ncn2CC(=O)Nc2cccc(S(=O)(=O)Nc3ccccc3F)c2)n(C)c1=O	2.2	-4.2	i	-13.5	45.4*
CC(C)NC(=O)NC(=O)COC(=O)C1CCCN1C(=O)c1cccs1 (stereo unspecified)	-0.6	0.7	i	7.9	-3.4
Oc1cc(Nc2cccnc2)cc2cccnc12	4.2	32.6	.	.	8.2
Cc1ccc(NC(=O)Cc2nc(CN(C)CC(=O)Nc3ccc(C)cc3)cs2)cc1	1.9	4.8	.	.	-7.3
COc1ccc(C2=NS(=O)(=O)N(C)C(C(=O)N(C)Cc3ccccc3)=C2)cc1OC	-2.3	12.7	i	-1.1	5.7
Clc1ccc(-c2nnc(-c3ccccc3)c(-c3ccccc3)n2)cc1	-2.9	9.1	i	-8.7	3.6

Screening data (PubChem)
